The subject of data set [1] is Mus musculus. Description: Anxiolysis activity in ip dosed C57BL/6N mouse assessed as time spent on open arms by elevated plus maze test. The data set is classed as functional, organism-based. In outline: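 Male C57BL/6N mice, 3–6 months old, given ip injections 30 min before testing. Vehicle was 0.9% NaCl with 10% DMSO and 3% Tween 80; doses in mg/kg, with saline controls. 5 min on an elevated plus maze (arms 50 × 5 cm, 1 m high, 180 Lux), starting in the centre facing an open arm. Time on open arms scored automatically by video.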

In data set [2] the test system is Mus musculus. Description: Sedative effect in ip dosed C57BL/6N mouse assessed as reduction in locomotor activity by open field test. Conditions: in vivo. In kind it is organism-based. In outline: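 Male C57BL/6N mice, 3–6 months old, dosed ip 30 min before testing. Vehicle was 0.9% NaCl with 10% DMSO and 3% Tween 80; doses in mg/kg. Ambulation recorded over 10 min in a 50 × 50 cm box fitted with infrared rearing detection.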

Data set [3] has as its target Transient receptor potential cation channel subfamily V member 1 (Homo sapiens) (UniProt Q8NER1). Description: Activation of TRPV1 (unknown origin) expressed in Xenopus oocytes up to 100 uM. In kind it is cell-based.
Data set [4] addresses T1, GABA-A receptor; alpha-1/beta-2/gamma-2 (Homo sapiens, UniProt P14867+P18507+P47870).
T1 sequence (P14867 whole entry): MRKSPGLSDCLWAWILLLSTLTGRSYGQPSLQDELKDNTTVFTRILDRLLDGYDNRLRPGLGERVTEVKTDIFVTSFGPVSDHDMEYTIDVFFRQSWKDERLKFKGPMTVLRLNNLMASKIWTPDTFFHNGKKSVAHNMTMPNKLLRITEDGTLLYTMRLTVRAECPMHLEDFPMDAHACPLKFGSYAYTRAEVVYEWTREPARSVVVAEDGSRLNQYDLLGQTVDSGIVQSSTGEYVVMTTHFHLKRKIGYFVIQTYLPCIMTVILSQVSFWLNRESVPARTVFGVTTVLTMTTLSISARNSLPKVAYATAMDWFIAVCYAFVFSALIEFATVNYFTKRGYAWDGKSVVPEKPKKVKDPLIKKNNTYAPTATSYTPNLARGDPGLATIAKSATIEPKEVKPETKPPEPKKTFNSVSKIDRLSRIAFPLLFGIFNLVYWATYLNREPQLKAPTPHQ
T1 sequence (P47870 whole entry): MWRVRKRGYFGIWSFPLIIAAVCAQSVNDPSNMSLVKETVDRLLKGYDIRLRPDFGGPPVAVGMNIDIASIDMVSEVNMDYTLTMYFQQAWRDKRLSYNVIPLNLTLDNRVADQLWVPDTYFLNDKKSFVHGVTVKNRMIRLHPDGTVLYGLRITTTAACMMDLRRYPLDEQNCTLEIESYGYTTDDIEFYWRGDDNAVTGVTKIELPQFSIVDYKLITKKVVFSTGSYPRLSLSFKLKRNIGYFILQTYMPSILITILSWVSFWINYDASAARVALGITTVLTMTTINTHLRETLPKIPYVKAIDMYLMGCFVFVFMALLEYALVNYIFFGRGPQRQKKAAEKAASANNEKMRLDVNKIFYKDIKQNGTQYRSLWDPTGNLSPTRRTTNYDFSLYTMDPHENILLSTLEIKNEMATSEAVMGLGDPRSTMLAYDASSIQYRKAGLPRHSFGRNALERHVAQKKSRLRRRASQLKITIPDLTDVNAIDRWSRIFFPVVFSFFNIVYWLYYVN
T1 sequence (P18507 whole entry): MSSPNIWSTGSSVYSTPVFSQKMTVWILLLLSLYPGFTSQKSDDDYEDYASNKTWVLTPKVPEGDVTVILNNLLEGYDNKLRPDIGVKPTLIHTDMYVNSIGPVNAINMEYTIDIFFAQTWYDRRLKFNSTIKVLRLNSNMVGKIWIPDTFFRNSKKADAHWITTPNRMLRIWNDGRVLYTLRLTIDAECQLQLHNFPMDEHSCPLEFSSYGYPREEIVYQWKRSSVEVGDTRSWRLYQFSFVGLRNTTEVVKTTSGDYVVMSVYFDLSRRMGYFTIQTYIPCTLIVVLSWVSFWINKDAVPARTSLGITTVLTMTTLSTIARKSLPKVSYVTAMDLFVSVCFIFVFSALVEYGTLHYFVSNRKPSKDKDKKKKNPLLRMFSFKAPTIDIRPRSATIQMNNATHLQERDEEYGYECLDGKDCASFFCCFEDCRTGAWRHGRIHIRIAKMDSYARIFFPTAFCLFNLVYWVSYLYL
Description: Modulation of GABAA alpha1beta2gamma2S receptor (unknown origin) expressed in Xenopus laevis oocytes assessed as potentiation of GABA-induced chloride ion current at holding potential -70 mV by two-microelectrode voltage clamp assay. In kind it is cell-based. The gist of the method: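 Stage V–VI oocytes injected with α1, β2 and γ2S cRNAs mixed 1:1:10 and kept at 18 °C in modified ND96 (pH 7.4). Two-microelectrode voltage clamp at room temperature, holding potential −70 mV, electrodes with 2 M KCl. Compounds co-applied by fast perfusion with GABA at EC3–7. Washout lasted 1.5 min below 10 μM and 30 min at ≥10 μM. Oocytes with currents >3 μA discarded.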

Activity calls are given as the source filed them. The calls are words filed in the database; no cut-off is given here.

Transient receptor potential cation channel subfamily V member 1 (Homo sapiens), sequence (Q8NER1 whole entry): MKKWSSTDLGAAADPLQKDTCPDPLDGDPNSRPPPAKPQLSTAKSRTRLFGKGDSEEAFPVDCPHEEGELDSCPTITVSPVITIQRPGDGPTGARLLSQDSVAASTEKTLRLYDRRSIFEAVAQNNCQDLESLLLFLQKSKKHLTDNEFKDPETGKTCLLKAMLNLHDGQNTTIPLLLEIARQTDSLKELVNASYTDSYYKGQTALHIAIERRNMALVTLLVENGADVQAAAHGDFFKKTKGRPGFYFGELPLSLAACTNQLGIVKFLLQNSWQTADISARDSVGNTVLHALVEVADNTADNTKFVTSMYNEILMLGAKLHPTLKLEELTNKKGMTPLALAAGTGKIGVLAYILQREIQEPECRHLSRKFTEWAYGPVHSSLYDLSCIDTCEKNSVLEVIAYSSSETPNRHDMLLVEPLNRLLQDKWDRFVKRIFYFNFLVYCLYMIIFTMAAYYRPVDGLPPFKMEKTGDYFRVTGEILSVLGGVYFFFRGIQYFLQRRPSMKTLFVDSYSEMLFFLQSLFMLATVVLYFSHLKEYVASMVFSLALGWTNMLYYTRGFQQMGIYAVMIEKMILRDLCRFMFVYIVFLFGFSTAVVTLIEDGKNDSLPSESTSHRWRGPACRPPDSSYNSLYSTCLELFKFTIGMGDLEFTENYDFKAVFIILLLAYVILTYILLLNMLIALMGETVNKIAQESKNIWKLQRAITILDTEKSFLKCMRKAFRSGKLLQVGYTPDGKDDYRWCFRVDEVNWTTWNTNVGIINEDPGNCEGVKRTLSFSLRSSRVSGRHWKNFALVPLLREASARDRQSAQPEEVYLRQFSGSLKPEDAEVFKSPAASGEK

Regarding `CCCN(CCC)C(=O)/C=C/C=C/c1ccc2c(c1)OCO2`, the Activity entry was “Dose-dependent effect” with Mus musculus [1] and “Toxic” with Mus musculus [2]. Further, the result in data set [3] was inactive.

In the case of `O=C(/C=C/C=C/c1ccc2c(c1)OCO2)N1CCCCC1` [PIPERINE], in data set [4], the EC50 was determined as 52.4 µM.

On to `CCCCN(CCCC)C(=O)/C=C/C=C/c1ccc2c(c1)OCO2`, for which the Activity result with Mus musculus [2] was “Toxic”. Besides, in data set [3], the result was inactive.

In general, EC50 refers to the midpoint of the concentration-response curve.

(Values after ChEMBL document CHEMBL3286229 (J Med Chem, 2014).)
